# From ChEMBL document CHEMBL1121739, “Inhibition of human acrosin by monosaccharides and related compounds: structure-activity relationships” (J Med Chem, 1981)
# Molecular target: Acrosin (Homo sapiens) (UniProt P10323)
# Assay: Compound was tested for inhibition of Human acrosin by ketoses
# Details: concentration not given here
# How it was run: (§1)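 Homologous aldoses or ketoses of different carbon chain lengths were each tested at 100 mM against purified human α-acrosin. The enzyme was preincubated with sugar for 5 min at ambient temperature, pH 7.5, with 3×10^-4 M BAPA as substrate and hydrolysis read spectrophotometrically at 253 nm. Results are % inhibition of control activity, as mean ± SE with n given.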
# Chain of Acrosin (Homo sapiens) (P10323 20-42 limits assumed): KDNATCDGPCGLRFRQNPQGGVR
# Chain of Acrosin (Homo sapiens) (P10323 43-343 limits assumed): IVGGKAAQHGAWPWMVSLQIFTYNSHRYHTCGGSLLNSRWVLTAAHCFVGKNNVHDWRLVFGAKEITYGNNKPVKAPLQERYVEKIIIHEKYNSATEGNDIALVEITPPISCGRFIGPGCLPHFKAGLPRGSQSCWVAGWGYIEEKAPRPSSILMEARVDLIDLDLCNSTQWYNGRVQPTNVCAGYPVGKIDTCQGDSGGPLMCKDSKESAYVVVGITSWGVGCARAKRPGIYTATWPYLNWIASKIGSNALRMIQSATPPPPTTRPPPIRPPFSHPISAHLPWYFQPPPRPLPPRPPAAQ
row,Compound,inhibition
1,O=C(CO)CO,15%
2,OC[C@H]1OC(O)(CO)[C@@H](O)[C@@H](O)[C@@H]1O (some centres undefined),41%
3,O=C(CO)C(O)C(O)CO (centres undefined),38%
4,O=C(CO)[C@@H](O)[C@H](O)[C@H](O)CO,47%

# Molecular target: Acrosin (Homo sapiens) (UniProt P10323)
# Assay: Compound was tested for inhibition of Human acrosin by aldoses
# Details: not given
# How it was run: as §1
row,Compound,inhibition
1,O=CC(O)C(O)CO (centres undefined),40%
2,OC[C@H]1OC(O)[C@@H](O)[C@@H](O)[C@@H]1O (some centres undefined),48%
3,OC1OC[C@@H](O)[C@@H](O)[C@@H]1O (some centres undefined),36%

# Molecular target: Acrosin (Homo sapiens) (UniProt P10323)
# Assay: Compound was tested for inhibition of Human acrosin by polyols
# Details: concentration not given here
row,Compound,inhibition
1,OC[C@@H](O)[C@@H](O)[C@H](O)[C@@H](O)CO,38%
2,OCC(O)CO,28%
3,O[C@H]1[C@H](O)[C@@H](O)[C@H](O)[C@@H](O)[C@H]1O,30%
4,OC[C@@H](O)[C@@H](O)[C@H](O)[C@H](O)CO,29%

# Molecular target: Acrosin (Homo sapiens) (UniProt P10323)
# Assay: Compound was tested for inhibition of Human acrosin by ketohexoses
# Details: concentration not given here
# How it was run: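 Purified human α-acrosin from acetic acid extracts of frozen sperm, run through Sephadex G-150 and CM-cellulose. Sugars at 200 mM were preincubated with the enzyme for 5 min at ambient temperature in 50 mM sodium phosphate, pH 7.5. Reaction started with 5×10^-5 M BAEE or 3×10^-4 M BAPA; hydrolysis followed at 253 nm. Percent inhibition versus inhibitor-free control, mean ± SE of 3–6 determinations.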
row,Compound,inhibition
1,O=C(CO)C(O)C(O)C(O)CO (centres undefined),18%
2,OCC1(O)OCC(O)C(O)C1O (centres undefined),58%
3,O=P(O)(O)OC[C@H]1O[C@](O)(CO)[C@@H](O)[C@@H]1O,32%
4,O=C(CO)[C@@H](O)[C@H](O)[C@H](O)CO,66%

# Molecular target: Acrosin (Homo sapiens) (UniProt P10323)
# Assay: Compound was tested for inhibition of Human acrosin by aldohexoses
# Parameters: concentration or dose not given beside the values
# Details: concentration not given here
# How it was run: (§2)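 Purified human α-acrosin (acetic acid extract of frozen sperm, then Sephadex G-150 and CM-cellulose). Sugar at 200 mM was preincubated with enzyme for 5 min at ambient temperature in 50 mM sodium phosphate, pH 7.5. The reaction was started with 5×10^-5 M BAEE or 3×10^-4 M BAPA and followed at 253 nm. Results are % inhibition of the no-inhibitor control rate, as mean ± SE.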
row,Compound,inhibition
1,C[C@H]1OC(O)[C@H](O)[C@@H](O)[C@H]1O (some centres undefined),62%
2,OC[C@H]1O[C@@H](O)[C@H](O)[C@@H](O)[C@H]1O (stereo in doubt; form 1),34%
3,OC[C@H]1OC(O)[C@H](O)[C@@H](O)[C@@H]1O (some centres undefined),28%
4,OC[C@@H]1OC(O)[C@@H](O)[C@H](O)[C@H]1O (some centres undefined),0%
5,OC[C@H]1O[C@@H](O)[C@H](O)[C@@H](O)[C@H]1O (stereo in doubt; form 2),12%
6,OC[C@H]1OC(O)[C@@H](O)[C@@H](O)[C@@H]1O (some centres undefined),60%
7,OC[C@H]1OC(O)[C@H](O)[C@H](O)[C@H]1O (some centres undefined),0%
8,C[C@H](O)[C@@H](O)[C@@H](O)[C@H](O)C=O,20%

# Molecular target: Acrosin (Homo sapiens) (UniProt P10323)
# Assay: Compound was tested for inhibition of Human acrosin by phosphorylated monosaccharides
# Parameters: concentration or dose not given beside the values
# Details: concentration not given here
# How it was run: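 Phosphorylated sugars, as barium salts in the D configuration, were tested at 100 mM, limited by solubility; the parent sugars were also run at 100 mM. Each was preincubated 5 min with purified human α-acrosin before adding BAEE or BAPA. The spectrophotometric 253 nm assay measured % inhibition relative to a no-inhibitor control.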
row,Compound,inhibition
1,O=P(O)(O)OC[C@H]1OC(O)[C@H](O)[C@@H](O)[C@H]1O (some centres undefined),10%
2,O=P(O)(O)OC[C@H]1O[C@H](O)[C@H](O)[C@@H]1O,15%
3,OC[C@H]1O[C@H](O)[C@H](O)[C@@H]1O,45%
4,O=C[C@H](O)[C@@H](O)[C@@H](O)[C@H](O)CO,0%
5,O=P(O)(O)OC[C@H]1O[C@](O)(CO)[C@@H](O)[C@@H]1O,7%
6,O=P(O)(O)OC[C@H]1OC(O)(COP(=O)(O)O)[C@@H](O)[C@@H]1O (some centres undefined),18%
7,O=P(O)(O)OC[C@@]1(O)O[C@H](CO)[C@@H](O)[C@@H]1O,9%
8,O=P(O)(O)OC1O[C@H](CO)[C@H](O)[C@H](O)[C@H]1O (some centres undefined),3%
9,O=C(CO)[C@@H](O)[C@H](O)[C@H](O)CO,46%

# Molecular target: Acrosin (Homo sapiens) (UniProt P10323)
# Assay: Compound was tested for inhibition of Human acrosin by aldopentoses
# Parameters: concentration or dose not given beside the values
# Details: concentration not given here
# How it was run: as §2
row,Compound,inhibition
1,OC1OC[C@H](O)[C@@H](O)[C@@H]1O (some centres undefined),40%
2,OC[C@H]1O[C@H](O)[C@H](O)[C@@H]1O,65%
3,O=C[C@H](O)[C@@H](O)[C@H](O)CO,37%
4,O[C@@H]1[C@H](O)[C@@H](O)OC[C@H]1O (stereo in doubt; form 1),50%
5,OC1OC[C@@H](O)[C@@H](O)[C@@H]1O (some centres undefined),50%
6,O[C@@H]1[C@H](O)[C@@H](O)OC[C@H]1O (stereo in doubt; form 2),35%
7,OC1OC[C@H](O)[C@H](O)[C@H]1O (some centres undefined),65%
